In brackets after ≈: the same amount, converted by molar mass. Activity calls are given as the source filed them. The rule behind the calls is not given here.
Experiments:
[1] = system: Staphylococcus aureus; test: Potentiation of oxacillin induced antibacterial activity against Staphylococcus aureus USA100-NRS382 assessed as oxacillin MIC at 8 uM measured after 16 to 20 hrs in presence of 2% NaCl by microdilution broth method (reference value: 64 mg/L); type: functional
[2] = system: Staphylococcus aureus; test: Antibacterial activity against Staphylococcus aureus NRS70 measured after 16 to 20 hrs in absence of 2% NaCl by microdilution broth method
[3] = system: Staphylococcus aureus; test: Potentiation of oxacillin induced antibacterial activity against Staphylococcus aureus USA200-NRS383 assessed as oxacillin MIC at 8 uM measured after 16 to 20 hrs in presence of 2% NaCl by microdilution broth method (reference value: 128 mg/L); type: functional
[4] = system: Staphylococcus aureus; test: Antibacterial activity against Staphylococcus aureus NRS384 measured after 16 to 20 hrs in presence of 2% NaCl by microdilution broth method; type: functional
[5] = system: Staphylococcus aureus; test: Potentiation of oxacillin induced antibacterial activity against Staphylococcus aureus NRS70 assessed as oxacillin MIC at 16 uM measured after 16 to 20 hrs in presence of 2% NaCl by microdilution broth method (reference value: 64 mg/L); type: functional
[6] = system: Staphylococcus aureus; test: Potentiation of oxacillin induced antibacterial activity against Staphylococcus aureus NRS70 assessed as oxacillin MIC at 20 uM measured after 16 to 20 hrs in presence of 2% NaCl by microdilution broth method (reference value: 64 mg/L); type: functional
[7] = system: Staphylococcus aureus; test: Potentiation of oxacillin induced antibacterial activity against Staphylococcus aureus USA200-NRS383 assessed as oxacillin MIC at 16 uM measured after 16 to 20 hrs in presence of 2% NaCl by microdilution broth method (reference value: 128 mg/L); type: functional
[8] = system: Staphylococcus aureus; test: Antibacterial activity against Staphylococcus aureus USA100-NRS382 measured after 16 to 20 hrs in presence of 2% NaCl by microdilution broth method; type: functional
[9] = system: Staphylococcus aureus; test: Potentiation of oxacillin induced antibacterial activity against Staphylococcus aureus Mu50 NRS1 assessed as oxacillin MIC at 16 uM measured after 16 to 20 hrs in presence of 2% NaCl by microdilution broth method (reference value: 256 mg/L); type: functional
[10] = system: Staphylococcus aureus; test: Potentiation of oxacillin induced antibacterial activity against Staphylococcus aureus MW2 NRS123 assessed as oxacillin MIC at 8 uM measured after 16 to 20 hrs in presence of 2% NaCl by microdilution broth method (reference value: 16 mg/L); type: functional
[11] = system: Staphylococcus aureus; test: Potentiation of oxacillin induced antibacterial activity against Staphylococcus aureus USA100-NRS382 assessed as oxacillin MIC at 20 uM measured after 16 to 20 hrs in presence of 2% NaCl by microdilution broth method (reference value: 64 mg/L); type: functional
[12] = system: Staphylococcus aureus; test: Potentiation of oxacillin induced antibacterial activity against Staphylococcus aureus MRSA252 assessed as oxacillin MIC at 16 uM measured after 16 to 20 hrs in presence of 2% NaCl by microdilution broth method (reference value: 256 mg/L); type: functional
[13] = system: Staphylococcus aureus; test: Potentiation of oxacillin induced antibacterial activity against Staphylococcus aureus MRSA252 assessed as oxacillin MIC at 8 uM measured after 16 to 20 hrs in presence of 2% NaCl by microdilution broth method (reference value: 256 mg/L); type: functional
[14] = system: Staphylococcus aureus; test: Antibacterial activity against Staphylococcus aureus NRS119 measured after 16 to 20 hrs in presence of 2% NaCl by microdilution broth method; type: functional
[15] = system: Staphylococcus aureus; test: Potentiation of oxacillin induced antibacterial activity against Staphylococcus aureus USA200-NRS383 assessed as oxacillin MIC at 20 uM measured after 16 to 20 hrs in presence of 2% NaCl by microdilution broth method (reference value: 128 mg/L); type: functional
[16] = system: Staphylococcus aureus; test: Potentiation of oxacillin induced antibacterial activity against Staphylococcus aureus USA100-NRS382 assessed as oxacillin MIC at 16 uM measured after 16 to 20 hrs in presence of 2% NaCl by microdilution broth method (reference value: 64 mg/L); type: functional
[17] = system: Staphylococcus aureus; test: Potentiation of oxacillin induced antibacterial activity against methicillin susceptible Staphylococcus aureus NRS11 assessed as reduction in oxacillin MIC at 20 uM measured after 16 to 20 hrs in presence of 2% NaCl by microdilution broth method; type: functional
Outline: (§1)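 Oxacillin MIC was measured against methicillin-susceptible strains with the adjuvant fixed at 20 μM. Potentiation was expressed as fold reduction of the oxacillin MIC relative to oxacillin alone.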

[18] = system: Staphylococcus aureus; test: Potentiation of oxacillin induced antibacterial activity against Staphylococcus aureus Mu50 NRS1 assessed as oxacillin MIC at 8 uM measured after 16 to 20 hrs in presence of 2% NaCl by microdilution broth method (reference value: 256 mg/L); type: functional
[19] = system: Staphylococcus aureus; test: Potentiation of oxacillin induced antibacterial activity against Staphylococcus aureus MW2 NRS123 assessed as oxacillin MIC at 20 uM measured after 16 to 20 hrs in presence of 2% NaCl by microdilution broth method (reference value: 16 mg/L); type: functional
[20] = system: Staphylococcus aureus; test: Potentiation of oxacillin induced antibacterial activity against methicillin susceptible Staphylococcus aureus NRS77 assessed as reduction in oxacillin MIC at 20 uM measured after 16 to 20 hrs in presence of 2% NaCl by microdilution broth method; type: functional; outline: as §1
[21] = system: Staphylococcus aureus; test: Potentiation of oxacillin induced antibacterial activity against Staphylococcus aureus MW2 NRS123 assessed as oxacillin MIC at 16 uM measured after 16 to 20 hrs in presence of 2% NaCl by microdilution broth method (reference value: 16 mg/L); type: functional
[22] = system: Staphylococcus aureus; test: Potentiation of oxacillin induced antibacterial activity against Staphylococcus aureus NRS384 assessed as oxacillin MIC at 8 uM measured after 16 to 20 hrs in presence of 2% NaCl by microdilution broth method (reference value: 32 mg/L); type: functional
[23] = system: Staphylococcus aureus; test: Potentiation of oxacillin induced antibacterial activity against Staphylococcus aureus NRS119 assessed as oxacillin MIC at 20 uM measured after 16 to 20 hrs in presence of 2% NaCl by microdilution broth method (reference value: 256 mg/L); type: functional
[24] = system: Staphylococcus aureus; test: Antibacterial activity against Staphylococcus aureus Mu50 NRS1 measured after 16 to 20 hrs in presence of 2% NaCl by microdilution broth method; type: functional
[25] = system: Staphylococcus aureus; test: Antibacterial activity against Staphylococcus aureus USA200-NRS383 measured after 16 to 20 hrs in presence of 2% NaCl by microdilution broth method; type: functional
[26] = system: Staphylococcus aureus; test: Potentiation of oxacillin induced antibacterial activity against Staphylococcus aureus NRS119 assessed as oxacillin MIC at 8 uM measured after 16 to 20 hrs in presence of 2% NaCl by microdilution broth method (reference value: 256 mg/L); type: functional
[27] = system: Staphylococcus aureus; test: Potentiation of oxacillin induced antibacterial activity against Staphylococcus aureus Mu50 NRS1 assessed as oxacillin MIC at 20 uM measured after 16 to 20 hrs in presence of 2% NaCl by microdilution broth method (reference value: 256 mg/L); type: functional
[28] = system: Staphylococcus aureus; test: Potentiation of oxacillin induced antibacterial activity against Staphylococcus aureus NRS384 assessed as oxacillin MIC at 16 uM measured after 16 to 20 hrs in presence of 2% NaCl by microdilution broth method (reference value: 32 mg/L); type: functional

Structure (SMILES)	MIC [1] [µg/mL]	MIC [2] [µg/mL]	MIC [3] [µg/mL]	MIC [4] [µg/mL]	MIC [5] [µg/mL]	MIC [6]	MIC [8] [µg/mL]	MIC [9] [µg/mL]	MIC [10] [µg/mL]	MIC [11] [µg/mL]	MIC [12] [µg/mL]	MIC [13] [µg/mL]	MIC [14] [µg/mL]	MIC [16] [µg/mL]	MIC [18] [µg/mL]	MIC [19] [µg/mL]	MIC [21] [µg/mL]	MIC [22] [µg/mL]	fold change (FC) [17]	fold change (FC) [20]	further results
CS(=O)(=O)/C(C#N)=C/c1cc(Cc2ccc(Cl)c(Cl)c2)ccc1OC(F)(F)F	0.5	8 (≈ 17.8 µM)	≥ 128	16	≤ 0.03	Active	≥ 64	0.12	0.5	≤ 0.03	≤ 0.03	2	8	0.06	8	≤ 0.03	0.12	0.25	2 - 10	2 - 10	MIC ([6]; record 2): ≤ 0.03 µg/mL; MIC [23]: Active; MIC [24]: 32 µg/mL; MIC [25]: 32 µg/mL; MIC [26]: 0.06 µg/mL; MIC [27]: ≤ 0.03 µg/mL; MIC [28]: 0.03 µg/mL
CS(=O)(=O)/C(C#N)=C/c1cc(Cc2ccc(Cl)c(Cl)c2)ccc1F	1	8 (≈ 20.8 µM)	≥ 128	32	0.5	≤ 0.03 µg/mL	≥ 64	4	4	0.25	256	256	16	1	8	≤ 0.03	0.5	2	2 - 10	2 - 10	MIC [7]: ≥ 128 µg/mL; MIC [15]: ≥ 128 µg/mL; MIC [23]: ≤ 0.03 µg/mL; MIC [24]: ≥ 64 µg/mL; MIC [25]: ≥ 64 µg/mL; MIC [26]: 0.5 µg/mL; MIC [27]: 1 µg/mL; MIC [28]: 0.25 µg/mL

More lines, in order of falling MIC [1], values ahead:

MIC [1] [µg/mL]	MIC [2] [µg/mL]	MIC [3] [µg/mL]	MIC [4] [µg/mL]	MIC [5] [µg/mL]	MIC [6]	MIC [8] [µg/mL]	MIC [9] [µg/mL]	MIC [10] [µg/mL]	MIC [11] [µg/mL]	MIC [12] [µg/mL]	MIC [13] [µg/mL]	MIC [14] [µg/mL]	MIC [16] [µg/mL]	MIC [18] [µg/mL]	MIC [19] [µg/mL]	MIC [21] [µg/mL]	MIC [22] [µg/mL]	Structure (SMILES)	fold change (FC) [17]	fold change (FC) [20]	further results
4	16 (≈ 43.2 µM)	≥ 128	16	2	0.12 µg/mL	32	16	1	1	128	256	16	2	128	2	0.5	8	CS(=O)(=O)/C(C#N)=C/c1cc(-c2ccc(Cl)c(Cl)c2)ccc1F	2 - 10	2 - 10	MIC [7]: ≥ 128 µg/mL; MIC [15]: ≥ 128 µg/mL; MIC [23]: 0.12 µg/mL; MIC [24]: 16 µg/mL; MIC [25]: 16 µg/mL; MIC [26]: 32 µg/mL; MIC [27]: 2 µg/mL; MIC [28]: 8 µg/mL
1	8 (≈ 19.9 µM)	≥ 128	16	0.5	Active	16	4	≥ 16	≤ 0.03	256	256	16	1	16	≤ 0.03	0.5	32	CS(=O)(=O)/C(C#N)=C/c1c(F)ccc(Cc2ccc(Cl)c(Cl)c2)c1F	2 - 10	2 - 10	MIC ([6]; record 2): ≤ 0.03 µg/mL; MIC [7]: ≥ 128 µg/mL; MIC [15]: ≥ 128 µg/mL; MIC [23]: Active; MIC [24]: 16 µg/mL; MIC [25]: 16 µg/mL; MIC [26]: 4 µg/mL; MIC [27]: ≤ 0.03 µg/mL; MIC [28]: 0.5 µg/mL
0.5	16 (≈ 35.8 µM)	≥ 128	16	0.03	≤ 0.03 µg/mL	16	0.03	0.5	0.12	128	256	16	0.25	128	0.25	0.12	0.5	N#C/C(=C\c1cc(Cc2ccc(Cl)c(Cl)c2)ccc1F)S(=O)(=O)c1ccccn1	2 - 10	2 - 10	MIC [7]: ≥ 128 µg/mL; MIC [15]: ≥ 128 µg/mL; MIC [23]: 0.12 µg/mL; MIC [24]: 16 µg/mL; MIC [25]: 16 µg/mL; MIC [26]: 16 µg/mL; MIC [27]: ≤ 0.03 µg/mL; MIC [28]: 0.12 µg/mL

Source: ChEMBL document CHEMBL4304792, “Cinnamonitrile Adjuvants Restore Susceptibility to β-Lactams against Methicillin-Resistant Staphylococcus aureus” (ACS Med Chem Lett, 2019)
